Assay results as given in ChEMBL document CHEMBL4311987, “Discovery of novel allosteric site and covalent inhibitors of FBPase with potent hypoglycemic effects” (Eur J Med Chem, 2019).
Active and inactive are the calls of the source. The calls are words filed in the database; no cut-off is given here.

Legend:
[1] = target: T1, Fructose-1,6-bisphosphatase 1 (Homo sapiens) (UniProt P09467); assay: Inhibition of human FBPase expressed in Escherichia coli BL21 (DE3) at 500 uM using FBP as substrate incubated for 5 mins by malachite green dye based spectrophotometry relative to control
T1 sequence (whole entry): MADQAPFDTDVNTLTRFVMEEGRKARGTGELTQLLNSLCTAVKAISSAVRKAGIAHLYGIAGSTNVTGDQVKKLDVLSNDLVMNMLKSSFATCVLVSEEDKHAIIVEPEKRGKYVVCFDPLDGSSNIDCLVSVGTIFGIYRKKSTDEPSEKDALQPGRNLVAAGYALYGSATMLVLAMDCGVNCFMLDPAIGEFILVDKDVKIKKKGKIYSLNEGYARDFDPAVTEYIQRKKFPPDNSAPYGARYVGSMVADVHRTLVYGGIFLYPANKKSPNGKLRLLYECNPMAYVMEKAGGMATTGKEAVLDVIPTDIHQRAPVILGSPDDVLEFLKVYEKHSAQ

[2] = target: T2, Fructose-1,6-bisphosphatase 1 (Homo sapiens, UniProt P09467); assay: Inhibition of human FBPase expressed in Escherichia coli BL21 (DE3) using FBP as substrate incubated for 5 mins by malachite green dye based spectrophotometry
T2 sequence (P09467 whole entry): T1 sequence (whole entry)

[3] = system: Hepatocyte; assay: Cytotoxicity against C57BLKS rat Primary hepatocytes assessed as cell viability by measuring cellular protein level at 10 to 100 uM in presence of insulin and glucose by bicinchoninic acid method; format: cell-based
In short: (§1)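 Primary hepatocytes isolated from rat, cultured overnight in DMEM with 10% FBS, then exposed to compounds. Cellular protein per group measured by bicinchoninic acid (BCA) method as a viability control. The same protein values serve to normalize glucose, TG and TC contents. Pathological stimulation where applicable: 1 µM dexamethasone plus 200 µM cAMP, or 25 mM glucose plus 500 nM insulin for 24 h. Means ± SEM, four independent experiments.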

[4] = system: Hepatocyte; assay: Inhibition of glucose production in C57BLKS rat Primary hepatocytes incubated for 3 hrs by glucose assay kit method; format: functional, cell-based
In short: (§2)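 Rat primary hepatocytes cultured overnight in DMEM/10% FBS, then pretreated with compounds for 3 h in fresh medium. Switched to glucose-free DMEM with 2 mM sodium pyruvate, 20 mM sodium lactate and compound for 3 h. Medium glucose measured with a kit and normalized to BCA protein. Pathological arm adds 1 µM dexamethasone plus 200 µM cAMP for 3 h. Means ± SEM, n=4.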

[5] = system: Hepatocyte; assay: Inhibition of glucose production in cAMP and Dex pre-treated C57BLKS rat Primary hepatocytes at 1 uM incubated for 3 hrs by glucose assay kit method; format: functional, cell-based; in short: as §2
[6] = system: Hepatocyte; assay: Cytotoxicity against C57BLKS rat Primary hepatocytes assessed as cell viability by measuring cellular protein level at 10 to 400 uM by bicinchoninic acid method; format: cell-based; in short: as §1
[7] = Cytotoxicity against C57BLKS rat Primary hepatocytes assessed as cell viability incubated for 6 hrs by SRB assay; format: cell-based, Hepatocyte; conditions: read-out: Activity
In short: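 Rat primary hepatocytes under physiological conditions exposed to compounds for 6 h. Viability read by sulforhodamine B staining. Means ± SEM of four independent experiments.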

[8] = system: Hepatocyte; assay: Inhibition of lipid accumulation in C57BLKS rat Primary hepatocytes assessed as reduction in insulin and glucose-induced TC level at 25 uM incubated for 24 hrs; format: functional, cell-based
In short: (§3)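 After overnight culture in DMEM, rat primary hepatocytes pretreated with compounds, then held in 25 mM glucose plus 500 nM insulin for 24 h to induce lipid accumulation. Triglyceride and total cholesterol measured with assay kits and normalized to BCA protein. Means ± SEM of four independent experiments.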

[9] = system: Hepatocyte; assay: Inhibition of glucose production in cAMP and Dex pre-treated C57BLKS rat Primary hepatocytes incubated for 3 hrs by glucose assay kit method; format: functional, cell-based; in short: as §2
[10] = system: Hepatocyte; assay: Cytotoxicity against C57BLKS rat Primary hepatocytes assessed as cell viability by measuring cellular protein level at 1 to 100 uM in presence of cAMP and Dex by bicinchoninic acid method; format: cell-based; in short: as §1
[11] = system: Hepatocyte; assay: Inhibition of lipid accumulation in C57BLKS rat Primary hepatocytes assessed as reduction in insulin and glucose-induced TG level at 25 uM incubated for 24 hrs; format: functional, cell-based; in short: as §3
[12] = system: Hepatocyte; assay: Inhibition of glucose production in C57BLKS rat Primary hepatocytes at 400 uM incubated for 3 hrs by glucose assay kit method relative to control; format: functional; in short: as §2
[13] = system: Hepatocyte; assay: Inhibition of lipid accumulation in C57BLKS rat Primary hepatocytes assessed as reduction in insulin and glucose-induced TC level incubated for 24 hrs; format: functional, cell-based; in short: as §3
[14] = system: Hepatocyte; assay: Inhibition of lipid accumulation in C57BLKS rat Primary hepatocytes assessed as reduction in insulin and glucose-induced TG level at 100 uM incubated for 24 hrs; format: functional, cell-based; in short: as §3

Structure (SMILES): COC(=O)/C=C/C(=O)OC
- inhibition [1]: 22%

Structure (SMILES): CCOC(=O)C(C)(C)Oc1cc(/C=C/[N+](=O)[O-])ccc1Cl
- IC50 [2]: 830 nM

Structure (SMILES): O=C(O)/C=C/C(=O)O
- inhibition [1]: 9.5%

Structure (SMILES): C=CC(=O)Nc1ccccc1
- inhibition [1]: 17%

Structure (SMILES): CCOC(=O)C(C)(C)Oc1cc(/C=C/[N+](=O)[O-])ccc1OC(F)F
- IC50 [2]: 1600 nM

Structure (SMILES): O=[N+]([O-])/C=C/c1ccccc1 [(2-NITROVINYL)BENZENE]
- IC50 [2]: 3500 nM

Structure (SMILES): CCOC(=O)C(C)(C)Oc1ccc(/C=C/[N+](=O)[O-])c(Cl)c1
- IC50 [2]: 1800 nM

Structure (SMILES): CCCCCCCC/C=C(\CCCCCCCC(=O)O)[N+](=O)[O-] [NITROLEIC ACID]
- IC50 [2]: 58000 nM

Structure (SMILES): O=C1C=CCC1
- inhibition [1]: 29%

Structure (SMILES): CCOC(=O)C(C)(C)Oc1ccccc1/C=C/[N+](=O)[O-]
- IC50 [2]: 2700 nM

Structure (SMILES): CCOC(=O)C(C)(C)Oc1ccc(Cl)c(/C=C/[N+](=O)[O-])c1
- Activity [3]: Non-Toxic
- inhibition [4]: Dose-dependent effect
- inhibition [5]: Active
- Activity [6]: Non-Toxic
- viability at 6 h [7]: > 80%
- inhibition [8]: Active
- inhibition [9]: Dose-dependent effect
- Activity [10]: Non-Toxic
- inhibition [11]: Active
- inhibition at 400 µM [12]: 90%
- inhibition [13]: Dose-dependent effect
- inhibition [14]: inactive
- IC50 [2]: 2900 nM

Structure (SMILES): CCOC(=O)C(C)(C)Oc1ccc(Cl)cc1/C=C/[N+](=O)[O-]
- Activity [3]: Non-Toxic
- inhibition [4]: Dose-dependent effect
- inhibition [5]: Active
- Activity [6]: Non-Toxic
- viability at 6 h [7]: > 80%
- inhibition [8]: Active
- inhibition [9]: Dose-dependent effect
- Activity [10]: Non-Toxic
- inhibition [11]: Active
- inhibition at 400 µM [12]: 90%
- inhibition [13]: Dose-dependent effect
- inhibition [14]: inactive
- IC50 [2]: 8200 nM

Structure (SMILES): S=C=NCc1ccccc1
- inhibition [1]: 4.1%

Structure (SMILES): Nc1ncnc2c1ncn2[C@@H]1O[C@H](COP(=O)(O)O)[C@@H](O)[C@H]1O [ADENOSINE PHOSPHATE]
- IC50 [2]: 2300 nM

Structure (SMILES): O=C/C=C/c1ccccc1
- inhibition [1]: 15%

Structure (SMILES): CCOC(=O)C(C)(C)Oc1ccc(Br)c(/C=C/[N+](=O)[O-])c1
- IC50 [2]: 790 nM

Structure (SMILES): c1ccc(C2CO2)cc1 (configuration not stated)
- inhibition [1]: 31%

Structure (SMILES): CCOC(=O)C(C)(C)Oc1ccc(/C=C/[N+](=O)[O-])cc1
- IC50 [2]: 3100 nM

Structure (SMILES): CCOC(=O)C(C)(C)Oc1ccc(/C=C/[N+](=O)[O-])cc1Cl
- IC50 [2]: 1600 nM

Structure (SMILES): CCOC(=O)C(C)(C)Oc1ccc(F)cc1/C=C/[N+](=O)[O-]
- IC50 [2]: 7000 nM

Structure (SMILES): CC(=O)C=O
- inhibition [1]: 19%

Structure (SMILES): CCOC(=O)C(C)(C)Oc1cccc(/C=C/[N+](=O)[O-])c1
- IC50 [2]: 1000 nM

Structure (SMILES): C=C(CC)C(=O)c1ccc(OCC(=O)O)c(Cl)c1Cl
- inhibition [1]: 56%
